Source: ChEMBL document CHEMBL1123103, “Pyrimidinones. 1. 2-Amino-5-halo-6-aryl-4(3H)-pyrimidinones. Interferon-inducing antiviral agents” (1985)

Key:
Format in all cases: functional
[1] = system: Vesicular stomatitis virus; assay: Evaluation for serum interferon response from a single 800 mg/kg intraperitoneal administration in vesicular stomatitis virus on […] cells.
Procedure, shortened: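 Mice got a single ip 800 mg/kg dose. Blood was drawn 3, 6, 8 and 12 h later from five mice per group and pooled. Interferon titer was measured by plaque reduction with vesicular stomatitis virus on L929 cells. Titer is the reciprocal serum dilution cutting plaques by 50% versus untreated cultures. Peak response within 24 h was banded: ≥2000, ~500-1000, ~50-500, ~10-50 U/mL.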

Semliki Forest virus [2] = assay: Antiviral activity against Forest virus (SFV)
Procedure, shortened: (§1)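 ICR or CD-1 mice of both sexes got one drug dose by the route in the line (ip, po or sc). The drug was a suspension in 0.9% NaCl or in a CMC/polysorbate 80/benzyl alcohol/NaCl vehicle. […] Deaths were recorded daily for 6 days, 24 mice/group. ED50 is the minimal dose protecting 50% of mice, by probit analysis.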

Semliki Forest virus [3] = assay: Effective dose administered perorally againist Forest virus infected mice; settings: po; procedure, shortened: as §1
Semliki Forest virus [4] = assay: Effective dose administered subcutaneously againist Forest virus infected mice; settings: sc; procedure, shortened: as §1
Human alphaherpesvirus 1 = assay: Intraperitoneal administration against herpes simplex virus type-1 (HSV-1) infected mice
Procedure, shortened: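 ICR or CD-1 mice got drug ip in saline as the total daily dose (mg/kg/day). It was split into doses at -40, -28, -20, -3 and +3 h relative to ip inoculation with 5.6×10^4 pfu HSV-1. Mice were followed for 22 days, 15/group. Protection index = (control mortality − treated mortality)/control mortality; >0.25 counted active. Only the lowest protective dose is recorded.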

Row | Compound | IFN [1] | ED50 (Semliki Forest virus [2]) | ED50 (Semliki Forest virus [3]) | ED50 (Semliki Forest virus [4]) | Protection index (Human alphaherpesvirus 1)
1 | Nc1nc(O)c(I)c(-c2ccc(Cl)c(Cl)c2)n1 | >=2000 ml | 115 mg/kg | > 400 mg/kg | 240 mg/kg | 0.36
2 | Nc1nc(O)c(Br)c(-c2ccoc2)n1 | – | > 400 mg/kg | – | – | –
3 | Cc1ccccc1-c1nc(N)nc(O)c1Br | – | 60 mg/kg | > 400 mg/kg | > 400 mg/kg | 0.2
4 | Nc1nc(O)c(I)c(-c2cccc(F)c2F)n1 | >=2000 ml | > 400 mg/kg | 365 mg/kg | – | 0.34
5 | Nc1nc(O)c(Cl)c(-c2cccc3ccccc23)n1 | – | 80 mg/kg | > 400 mg/kg | > 400 mg/kg | 0.54
6 | Nc1nc(=O)c(Br)c(-c2ccccc2)[nH]1 [BROPIRIMINE] | – | 100 mg/kg | 100 mg/kg | 50 mg/kg | 0.6
7 | CCOCCOc1cccc(-c2nc(N)nc(O)c2Br)c1 | – | – | – | – | 0.55
8 | COc1ccccc1-c1nc(N)nc(O)c1Cl | 50 units/mL | 20 mg/kg | > 400 mg/kg | – | 0.53
9 | Nc1nc(O)c(I)c(-c2cc(Cl)ccc2Cl)n1 | >=2000 ml | 305 mg/kg | 75 mg/kg | 115 mg/kg | 0
10 | Nc1nc(O)c(Cl)c(-c2ccccc2Cl)n1 | 50 units/mL | 300 mg/kg | – | – | –
11 | Nc1nc(O)c(Cl)c(-c2cccc(Cl)c2)n1 | 50 units/mL | 135 mg/kg | > 400 mg/kg | > 400 mg/kg | 0.86
12 | Nc1nc(O)c(Br)c(-c2ccccc2Cl)n1 | – | 285 mg/kg | – | – | –
13 | Nc1nc(O)c(I)c(-c2ccc(OCc3ccccc3)cc2)n1 | – | > 400 mg/kg | – | – | –
14 | Nc1nc(O)c(I)c(-c2ccc(F)cc2)n1 | >=2000 ml | 245 mg/kg | 260 mg/kg | 250 mg/kg | 0.29
15 | Nc1nc(O)c(Br)c(-c2cnccn2)n1 | – | 65 mg/kg | > 400 mg/kg | 365 mg/kg | –
16 | Nc1nc(O)c(Cl)c(-c2ccccc2)n1 | >=2000 ml | 100 mg/kg | 90 mg/kg | 105 mg/kg | 0.62
17 | CCOc1cccc(-c2nc(N)nc(O)c2I)c1 | – | – | – | – | 0
18 | Nc1nc(O)c(Cl)c(-c2ccc(F)cc2)n1 | – | 300 mg/kg | > 400 mg/kg | 355 mg/kg | 0.85
19 | Nc1nc(O)c(Cl)c(-c2cc(F)cc(F)c2)n1 | 50 units/mL | 185 mg/kg | > 400 mg/kg | – | 0.5
20 | Nc1nc(O)c(I)c(-c2ccc(C(=O)O)cc2)n1 | – | 380 mg/kg | – | – | –
21 | CCOc1cccc(-c2nc(N)nc(O)c2Br)c1 | – | – | – | – | 0.4
22 | Nc1nc(O)c(I)c(-c2cc(F)cc(F)c2)n1 | >=2000 ml | 230 mg/kg | > 400 mg/kg | – | 0
23 | Nc1nc(O)c(Br)c(-c2cccc([N+](=O)[O-])c2)n1 | – | 140 mg/kg | > 400 mg/kg | > 400 mg/kg | 0.53
24 | Nc1nc(O)c(Br)c(-c2ccco2)n1 | 50 units/mL | 295 mg/kg | > 400 mg/kg | > 400 mg/kg | 0.14
25 | CCOCCOc1cccc(-c2nc(N)nc(O)c2I)c1 | – | – | – | – | 0.21
26 | Nc1nc(O)c(Cl)c(-c2ccc(Cl)c(Cl)c2)n1 | – | 225 mg/kg | > 400 mg/kg | > 400 mg/kg | 0
27 | Nc1nc(O)c(Cl)c(-c2ccco2)n1 | – | 120 mg/kg | – | – | –

Row | Compound | IFN [1] | ED50 (Semliki Forest virus [2]) | ED50 (Semliki Forest virus [3]) | ED50 (Semliki Forest virus [4]) | Protection index (Human alphaherpesvirus 1)
28 | COc1cc(OC)cc(-c2nc(N)nc(O)c2Br)c1 | – | 15 mg/kg | – | – | –
29 | COc1ccccc1-c1nc(N)nc(O)c1I | 50 units/mL | 25 mg/kg | > 400 mg/kg | 120 mg/kg | 0.69
30 | Nc1nc(O)c(Br)c(-c2cccc(I)c2)n1 | – | 355 mg/kg | 170 mg/kg | > 400 mg/kg | –
31 | Nc1nc(O)c(Br)c(-c2cc(F)ccc2F)n1 | >=2000 ml | 165 mg/kg | > 400 mg/kg | – | 0
32 | COc1cc(OC)cc(-c2nc(N)nc(O)c2I)c1 | – | 55 mg/kg | – | – | –
33 | Nc1nc(O)c(Br)c(-c2ccc(Cl)c(Cl)c2)n1 | – | 215 mg/kg | > 400 mg/kg | > 400 mg/kg | 0.29
34 | Nc1nc(O)c(Br)c(-c2cc(F)cc(F)c2)n1 | 50 units/mL | 150 mg/kg | – | – | 0
35 | Nc1nc(O)c(Cl)c(-c2cccc(O)c2)n1 | – | – | – | – | 0.5
36 | Nc1nc(O)c(I)c(-c2cccc(C(F)(F)F)c2)n1 | >=2000 ml | 160 mg/kg | > 400 mg/kg | > 400 mg/kg | 0.36
37 | Nc1nc(O)c(I)c(-c2c(F)cccc2F)n1 | – | 285 mg/kg | – | – | –
38 | CCOc1cccc(-c2nc(N)nc(O)c2Cl)c1 | – | – | – | – | 0.13
39 | Nc1nc(O)c(Br)c(-c2cccc(F)c2F)n1 | >=2000 ml | 115 mg/kg | 330 mg/kg | – | 0.54
40 | Nc1nc(O)c(I)c(-c2cccc([N+](=O)[O-])c2)n1 | >=2000 ml | 90 mg/kg | > 400 mg/kg | 155 mg/kg | 0.6
41 | Nc1nc(O)c(Cl)c(-c2cccc([N+](=O)[O-])c2)n1 | 50 units/mL | 140 mg/kg | > 400 mg/kg | 380 mg/kg | 0.92
42 | Nc1nc(O)c(I)c(-c2ccccn2)n1 | >=2000 ml | 215 mg/kg | 235 mg/kg | > 400 mg/kg | –
43 | Nc1nc(O)c(Cl)c(-c2cc(Cl)ccc2Cl)n1 | >=2000 ml | 120 mg/kg | 200 mg/kg | 115 mg/kg | 0.47
44 | Cc1ccccc1-c1nc(N)nc(O)c1I | – | 175 mg/kg | > 400 mg/kg | 205 mg/kg | 0.13
45 | Nc1nc(O)c(Br)c(-c2cccnc2)n1 | – | 75 mg/kg | > 400 mg/kg | > 400 mg/kg | 0.45
46 | Nc1nc(O)c(I)c(-c2ccccc2Cl)n1 | – | 90 mg/kg | – | – | 0.13
47 | Nc1nc(O)c(Cl)c(-c2ccccc2O)n1 | – | – | – | – | 0.61
48 | Nc1nc(O)c(I)c(-c2cccc(I)c2)n1 | 50 units/mL | 125 mg/kg | – | – | 0.53
49 | Nc1nc(O)c(I)c(-c2ccncc2)n1 | – | 365 mg/kg | > 400 mg/kg | > 400 mg/kg | –
50 | Nc1nc(O)c(Br)c(-c2cc(Cl)ccc2Cl)n1 | >=2000 ml | 180 mg/kg | > 400 mg/kg | > 400 mg/kg | –
51 | Nc1nc(O)c(I)c(-c2cc(F)ccc2F)n1 | >=2000 ml | 95 mg/kg | > 400 mg/kg | – | 0
52 | COc1cc(OC)cc(-c2nc(N)nc(O)c2Cl)c1 | – | 90 mg/kg | – | – | –
53 | Nc1nc(O)c(Br)c(-c2ccccn2)n1 | >=2000 ml | 75 mg/kg | 310 mg/kg | 65 mg/kg | –
